# Bioassay records: PubChem, several laboratories
# CSC inhib: cancer stem cell inhibition. inhibition, % at 7.5 µM. cancer stem cell-like cells viability, luminescence. 1.1% of 300,000 active; in the data active = inhibition above about 75%; inconclusive = no clear call, values can overlap the other calls; tested in HMLE shEcad cells
# XBP1 UPR activ: activators of adaptive arm of unfolded protein response (XBP1) | activation, % at 20 µM | 0.33% of 330,000 active | CHO-XBP1 luciferase reporter, IRE1-XBP1 UPR activation, luminescence; percent of tunicamycin response, DMSO as zero | AID 463104;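 active = versus positive control, 20 µM dose yields 30% or more activation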;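 note: 100% = tunicamycin at 10 µg/mL and 0% = DMSO only wells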
#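 Material: CHO cell line with stable XBP1 luciferase reporter; schedule: 16-18 h cell attachment at 37 °C, then 6 h compound exposure; signal: glow luminescence from Steady-Glo reagent; medium: serum-containing F12 medium, 10% FBS; benchmarks: tunicamycin 10 µg/mL and vehicle-only wells; read-out: percent activation relative to tunicamycin reference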
# T cruzi inh: blocks replication of Trypanosoma cruzi | T. cruzi beta-gal in NIH3T3, luminescence, 90 h | 1.4% of 300,000 active | inhibition, % (test concentration not listed);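 active = mean inhibition across valid replicates above about 55%, limit read from the data; inconclusive = mean below that limit but half or more replicates reach it; inactive = mean below it, under half of replicates reach it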;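 note: signal also drops with host cell toxicity which is not excluded here; 0% = plate median of DMSO wells and 100% = zero luminescence signal; higher percent means less beta-gal luminescence so fewer parasites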
#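 System – NIH/3T3 host cells with β-galactosidase reporter T. cruzi · Doses – single 50 nL compound addition per well in DMSO · Reagent – 5000 T. cruzi trypomastigotes/well · Medium – Low-serum DMEM with 2% FBS · Timing – ≥90 h infection period, 3 h prior cell attachment · Evaluation – parasite load inhibition, % · Technique – GalScreen luminescence, 60 min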
# UPR CHOP act: activators of apoptotic arm of unfolded protein response (CHOP); CHO-CHOP luciferase reporter, UPR activation, luminescence; percent of tunicamycin response over DMSO baseline; activation, % at 10 µM; 0.34% of 330,000 active; AID 449763;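 active = at 10 µM dose, activation of 40% or more, normalized to positive control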;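 note: 100% = tunicamycin at 10 µg/mL and 0% = DMSO alone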
#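 System: CHO CHOP reporter cells. Amount: 500 cells per well. Buffer or medium: F12 medium, 10% FBS. Compound dosing: one dose, 10 µM in 0.5% DMSO. Incubation: 6 h compound exposure at 37 °C after overnight seeding. Technique: Steady-Glo luciferase luminescence. Benchmarks: tunicamycin and DMSO controls.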
# Beta apoptosis: beta cell apoptosis inhibition; 0.8% of 300,000 active; protection from apoptosis, % (concentration not given with the values); INS-1E cytokine-induced death, ATP luminescence, 48 h; percent of positive-control rescue, neutral wells zero;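 active = Every replicate reaches about 75%, or at least half do and their mean reaches it too, limit read from the data; inconclusive = At least half of replicates reach the limit but their mean does not; inactive = Under half of replicates reach the limit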;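 note: 0% = cytokine-treated negative control wells and 100% = positive control rescue; higher means more ATP so stronger rescue from cytokine killing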
# Mdm2 MdmX PPI: disrupts the human Mdm2-MdmX interaction; SaOS-2 split-luciferase Mdm2/MdmX complementation, luminescence; inhibition, % at 8 µM; 3% of 330,000 active; O15151+Q00987;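 active = inhibition of at least 50% at 8 µM in the primary screen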
# Target sequence (O15151 whole entry, looked up): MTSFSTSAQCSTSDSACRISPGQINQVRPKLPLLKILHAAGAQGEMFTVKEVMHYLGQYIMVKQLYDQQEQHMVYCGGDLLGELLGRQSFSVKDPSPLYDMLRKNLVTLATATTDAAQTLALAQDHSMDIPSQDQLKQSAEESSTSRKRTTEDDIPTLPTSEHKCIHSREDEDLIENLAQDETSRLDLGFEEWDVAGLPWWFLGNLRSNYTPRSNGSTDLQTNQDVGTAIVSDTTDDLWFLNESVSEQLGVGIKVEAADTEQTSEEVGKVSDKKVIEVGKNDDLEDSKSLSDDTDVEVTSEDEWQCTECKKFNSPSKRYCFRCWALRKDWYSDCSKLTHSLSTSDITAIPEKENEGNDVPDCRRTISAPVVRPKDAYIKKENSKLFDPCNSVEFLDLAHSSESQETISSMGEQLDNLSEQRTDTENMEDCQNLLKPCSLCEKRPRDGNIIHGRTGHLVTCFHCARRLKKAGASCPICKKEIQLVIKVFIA
# Target sequence (Q00987 whole entry, looked up): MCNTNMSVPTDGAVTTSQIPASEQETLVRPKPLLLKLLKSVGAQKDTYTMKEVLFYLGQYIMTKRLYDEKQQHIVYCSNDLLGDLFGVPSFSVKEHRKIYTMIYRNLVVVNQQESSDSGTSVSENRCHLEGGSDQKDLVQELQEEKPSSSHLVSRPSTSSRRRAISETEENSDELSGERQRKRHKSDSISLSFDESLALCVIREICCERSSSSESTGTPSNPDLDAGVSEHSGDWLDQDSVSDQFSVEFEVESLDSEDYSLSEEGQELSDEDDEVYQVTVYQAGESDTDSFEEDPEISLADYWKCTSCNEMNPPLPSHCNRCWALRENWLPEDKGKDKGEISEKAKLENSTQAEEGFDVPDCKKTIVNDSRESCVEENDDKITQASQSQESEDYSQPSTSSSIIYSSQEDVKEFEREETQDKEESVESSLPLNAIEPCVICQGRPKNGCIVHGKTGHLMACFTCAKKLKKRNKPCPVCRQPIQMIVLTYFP
# Mdm2-MdmX conf: confirmation of human Mdm2/MdmX interaction inhibitors | shares compounds with Mdm2 MdmX PPI | Mdm2-MdmX binding, luminescent assay | inhibition, % at 8 µM | 55% of 10,000 active; in the data active = inhibition above about 40%
# Full FLuc ctr: counter-screen for Mdm2/MdmX inhibitors: full-length luciferase. AID 504607. shares compounds with Mdm2 MdmX PPI. SaOS-2 full-length luciferase counterscreen, luminescence. 77% of 6,200 active. inhibition, % at 8 µM;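 active = mean inhibition at 8 µM reaching about 37%, which flags the compound as non-specific, limit read from the data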;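 note: p53-null SaOS-2 cells with luciferase driven by a doxycycline-inducible promoter; compound on cells about two nights before reading with doxycycline added after day one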
# Active calls of the source: *; ? = inconclusive; · = no result given. Only some compounds are listed: those with a hit (about 5% of all), similar ones and a draw of the others.
SMILES,CSC inhib,XBP1 UPR activ,T cruzi inh,UPR CHOP act,Beta apoptosis,Mdm2 MdmX PPI,Mdm2-MdmX conf,Full FLuc ctr
O=C(CCCN1C(=O)/C(=C\c2cccs2)SC1=S)Nc1ccc(O)cc1,·,-0.7,13.9,0.1,-2.6,77.8*,70.9*,31.8
O=C1C(=O)c2ccccc2C(O)=C1C1CCC(c2ccc(Cl)cc2)CC1 (stereo not drawn),45.0,-4.7,·,2.2,12.3,89.9*,27.2,·
COC(=O)c1cn(C(=O)/C=C/c2ccc(OC)c(OC)c2)c2ccccc12,58.9,-1.2,-12.6,5.2,5.2,92.3*,66.2*,39.1*
CCCCN(C)CCCNC(=O)C1CCC(CNS(=O)(=O)c2c(C)cc(C)cc2C)CC1 (stereo not drawn),-2.4,3.9,44.1,0.3,-3.8,11.9,·,·
NC(=O)CC(NC(=O)Cc1ccc(Br)cc1)c1ccc(NC2CCN(Cc3ccccc3)CC2)c([N+](=O)[O-])c1 (stereo not drawn),-4.1,2.3,8.8,0.9,1.2,12.3,·,·
O=C(COC(=O)c1ccc(O)cc1O)Nc1cc(-c2ccccc2)nn1-c1ccccc1,15.7,-4.5,41.2,1.2,12.0,15.6,·,·
CC(C)NC(=O)COC(=O)c1ccccc1CSC1=NCCS1,-11.6,-3.5,2.2,0.4,-5.2,13.2,·,·
O=C1c2ccccc2C2=Nc3ccccc3SC(c3ccc(Cl)cc3)C12 (stereo not drawn),126.9*,3.7,47.5,5.7,95.1*,87.2*,47.4*,78.1*
Cn1cncc1C#Cc1c(C=O)[nH]c2ccccc12,42.4,-2.9,·,-0.6,-6.4,71.0*,41.5*,65.8*
CCN(CC(=O)N1CCC(C(N)=O)CC1)S(=O)(=O)c1ccc(Cl)cc1,-3.9,-1.6,15.8,0.0,-3.8,-9.6,·,·
C/C(=N/NC(=O)CN1CCN(Cc2ccccc2Cl)CC1)c1cccnc1,9.1,-3.7,18.2,-0.2,3.1,-2.4,·,·
CCc1nnc(NC(=O)CSc2nc(-c3ccccc3)c(-c3ccccc3)o2)s1,47.9,1.4,5.6,-0.9,·,55.3*,42.0*,92.2*
CC(C)=CCC/C(C)=C/CNC(=O)C[C@H]1C[C@H](C(=O)N2CCOCC2)[C@@]2(CCC3CCCC3)c3[nH]c4cc(CCC(=O)N(C)C)ccc4c3CCN2C1=O,·,21.3,·,9.4,·,77.1*,20.6,·
CCC(C)N(CC(=O)Nc1cccc(C)c1C)C(=O)CCl (stereo not drawn),14.0,-2.1,69.0*,3.7,4.3,100.5*,98.7*,51.7*
CNC[C@H](CC1CCCCC1)NC[C@H](Cc1ccccc1)NCCC12CC3CC(CC(C3)C1)C2,-18.0,-8.6,46.2,17.8,114.3*,100.3*,99.7*,52.0*
CC(=O)Nc1ccc(NC2=CC(=O)c3ccccc3C2=O)cc1,17.2,0.0,4.8,6.2,18.0,-19.4,·,·
Oc1ccc(Br)cc1-c1n[nH]c(=S)n1Cc1ccccc1,-0.8,4.1,-2.8,1.4,-1.6,14.3,·,·
CCOC(=O)C1(N(CC)CC)Sc2cc(C)ccc2NC1=O (stereo not drawn),37.2,-1.7,-4.5,-0.5,8.3,68.1*,68.6*,52.2*
Cc1ccc(-n2[nH]c(C)c(C=Nc3ccc(S(=O)(=O)N4CCOCC4)cc3)c2=O)c(C)c1,6.1,-2.1,-8.4,3.0,-3.8,-1.2,·,·
Cc1cc(OCCOCCN(C)CCO)cc(C)c1Cl,-3.2,0.3,37.3,-0.2,0.2,14.8,·,·
COc1c(OC(C)=O)ccc(/C=N\NC(=O)c2ccc(Br)cc2)c1[N+](=O)[O-],13.5,8.8,-6.3,3.2,4.5,16.9,·,·
Cc1sc2ncnc(SC(C)C(=O)N3c4ccccc4Sc4ccccc43)c2c1C (stereo not drawn),?,-3.5,18.7,1.5,-1.9,55.0*,25.4,·
O=c1[nH]c(=O)n(-c2ccc(F)cc2)c2c1C(C(F)(F)F)(C(F)(F)F)N=C(c1ccc(F)cc1)N2,·,0.8,-13.2,0.2,75.8*,53.3*,38.1,68.4*
CC12CCC(=O)N1C(C(=O)NNC(=O)COc1cccc(C(F)(F)F)c1)CS2 (stereo not drawn),-2.7,-0.4,-5.3,-0.1,-3.4,-0.1,·,·
c1cncc(C2Nc3ccccc3-c3nc4ccccc4n32)c1 (stereo not drawn),47.4,0.7,-8.9,3.0,-7.1,52.7*,51.7*,63.5*
SMILES,CSC inhib,XBP1 UPR activ,T cruzi inh,UPR CHOP act,Beta apoptosis,Mdm2 MdmX PPI,Mdm2-MdmX conf,Full FLuc ctr
CC(C)n1cc(/C=C/c2cc[n+](C)cc2)c2ccccc21,·,-3.7,45.4,-0.2,·,63.4*,24.9,·
COc1cc2c(C#N)c(N3CCN(c4ccccc4OC)CC3)nc(N)c2c(N)n1,2.1,9.4,32.1,-1.1,9.5,74.5*,29.9,·
Cc1ccc(Cl)cc1NC1=C/C(=N\S(=O)(=O)c2cccs2)c2ccccc2C1=O,101.4*,-5.7,60.6*,-5.7,110.9*,80.6*,99.8*,52.3*
CCN(CC)CCNC(=O)c1cc(-c2cccnc2)nc2ccc(S(=O)(=O)N3CCC(C)CC3)cc12,-13.3,7.9,-7.3,7.1,6.0,99.5*,75.6*,53.3*
Clc1ccc(OCCn2ccnc2)c(Cl)c1,-2.9,-0.7,2.4,0.0,-5.2,14.5,·,·
O=C(NC1CC1)c1nc(Cn2cc([N+](=O)[O-])cn2)no1,·,-5.5,-12.5,2.3,·,14.3,·,·
CC(=O)/C(C#N)=C1\NC(=O)C(Cc2ccc(C)c(C)c2)S1 (stereo not drawn),49.2,0.9,-2.8,2.3,6.6,83.7*,90.7*,32.1
COc1ccc(-c2cc(-c3ccc(C)cc3)nc(SCc3nnc(-c4ccccc4)o3)c2C#N)cc1OC,·,0.6,4.4,2.1,45.8,-16.3,·,·
Clc1ccc(C(c2ccccc2)N2CCNCC2)cc1 (stereo not drawn),5.0,0.2,-27.3,-0.1,1.6,61.8*,47.5*,75.8*
COc1cccc(/C=N/NC(=O)CNC(=O)c2ccc3c(c2)OCCO3)c1O,10.2,-1.4,-16.4,0.7,14.5,20.3,·,·
Cc1ccc(NC(=S)NCCSc2ccc(Cl)cc2)cc1,10.5,1.0,50.7,1.6,-11.9,-14.9,·,·
COc1ccc(Nc2oc(COc3cccc(C)c3)nc2C#N)cc1,-7.6,-2.8,25.5,4.2,5.0,62.8*,48.5*,90.5*
Cn1c(SCC(=O)NC(=O)NCc2ccccc2)nnc1C(F)(F)F,·,-2.7,·,-0.6,1.8,19.2,·,·
Cc1ccc(OCCOCCNC(C)C)c(Br)c1,3.3,-2.6,13.8,-1.9,-3.7,1.8,·,·
COc1cnn(-c2ccccc2)c(=O)c1SCc1ccc(Cl)c(Cl)c1,11.9,-1.9,-31.2,2.7,5.9,-36.8,·,·
